Measurements: ChEMBL document CHEMBL5137045, “Discovery of 2-(furan-2-ylmethylene)hydrazine-1-carbothioamide derivatives as novel inhibitors of SARS-CoV-2 main protease” (Eur J Med Chem, 2022)
Active and inactive are the calls of the source. No cut-off for these calls is given here.

Key:
[1] = molecular target: Replicase polyprotein 1ab (Severe acute respiratory syndrome coronavirus 2) (UniProt P0DTD1); assay: Inhibition of SARS CoV-2 main protease at 50 uM using DABCYL-KTSAVLQSGFRKM-E(EDANS)-NH2 as substrate preincubated for 30 mins followed by substrate addition and measured after 20 mins relative to control; conditions: time 50.0 min
How it was run: (§1)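 FRET protease assay in 40 mM PBS, 100 mM NaCl, 1 mM EDTA, 0.1% Triton, pH 7.3. M^pro (0.5 μM) was preincubated with inhibitor 30 min at room temperature, then 20 μM substrate was added. Cleavage fluorescence (ex 360/em 460 nm) was read for 20 min. This covers preliminary screening and IC50; IC50 from Hill1 fit.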

[2] = molecular target: T1, Replicase polyprotein 1ab (Severe acute respiratory syndrome coronavirus 2, UniProt P0DTD1); assay: Inhibition of SARS CoV-2 main protease using DABCYL-KTSAVLQSGFRKM-E(EDANS)-NH2 as substrate preincubated for 30 mins followed by substrate addition and measured after 20 mins
[3] = molecular target: Replicase polyprotein 1ab (Severe acute respiratory syndrome coronavirus 2) (UniProt P0DTD1); assay: Reversible inhibition of SARS CoV-2 main protease at 100 uM incubated for 180 mins by ultrafiltration assay
How it was run: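 Reversibility: 10 μM M^pro was incubated with 100 μM inhibitor for 180 min and split into four portions, each ultrafiltered a different number of times. Each round added an equal volume of assay buffer, 5 min, 4 °C, 12,000 rpm. Retained protease was diluted to 0.5 μM and assayed for activity; three replicates averaged.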

MDCK = assay: Cytotoxicity against MDCK cells assessed as reduction in cell viability incubated for 48 hrs by MTT assay; format: toxicity, cell-based, Canis lupus familiaris; conditions: dog
How it was run: (§2)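 MTT viability assay. Vero cells were kept in MEM and MDCK cells in DMEM, each with 10% FBS and 100 U/mL penicillin/streptomycin, humidified, 5% CO2. Cells were seeded, incubated 18 h, then given compound; vehicle served as blank.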

Procathepsin L = Procathepsin L (Homo sapiens, UniProt P07711); assay: Inhibition of human Cathepsin L using Ac-FR-AFC as fluorescent substrate preincubated for 15 mins followed by substrate addition and measured after 30 mins by fluorescent microplate reader analysis
[4] = molecular target: T1, Replicase polyprotein 1ab; assay: Inhibition of SARS CoV-2 main protease using DABCYL-KTSAVLQSGFRKM-E(EDANS)-NH2 as substrate preincubated for 180 mins followed by substrate addition
How it was run: (§3)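 Time-dependence: M^pro was preincubated with various inhibitor concentrations for different times at room temperature before fluorogenic substrate addition. Activity was read as in the standard FRET assay.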

[5] = molecular target: T1, Replicase polyprotein 1ab; assay: Inhibition of SARS CoV-2 main protease using DABCYL-KTSAVLQSGFRKM-E(EDANS)-NH2 as substrate preincubated for 5 mins followed by substrate addition; how it was run: as §3
[6] = molecular target: T1, Replicase polyprotein 1ab; assay: Inhibition of SARS CoV-2 main protease using DABCYL-KTSAVLQSGFRKM-E(EDANS)-NH2 as substrate preincubated for 30 mins followed by substrate addition; how it was run: as §1
Vero = assay: (§4) Cytotoxicity against African green monkey Vero cells assessed as reduction in cell viability measured after 48 hrs by MTT assay; format: toxicity, cell-based; conditions: chlorocebus sabaeus, vero, 48 h; how it was run: as §2
[7] = molecular target: Replicase polyprotein 1ab (Severe acute respiratory syndrome coronavirus 2) (UniProt P0DTD1); assay: Covalent binding affinity to SARS CoV-2 main protease at 15 uM incubated for 3 hrs by Quadrupole-TOF LC-MS/MS analysis
How it was run: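 Protease (2 μM) was co-incubated with 15 μM inhibitor on ice for 3 h. The complex was run on Q-TOF LC-MS/MS, and raw mass signal was deconvoluted to give total protein mass.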

[8] = molecular target: Replicase polyprotein 1ab (Severe acute respiratory syndrome coronavirus 2) (UniProt P0DTD1); assay: Non-competitive inhibition of SARS CoV-2 main protease using DABCYL-KTSAVLQSGFRKM-E(EDANS)-NH2 as substrate at varying concentrations preincubated for 3 hrs followed by substrate addition by Lineweaver-burk plot analysis
How it was run: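 Kinetics: 0.5 μM M^pro was preincubated 3 h with DMSO or inhibitor, then varying fluorogenic substrate concentrations started the reaction. Three replicates, curve-fitted.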

[9] = molecular target: T1, Replicase polyprotein 1ab; assay: Binding affinity to SARS-CoV-2 main protease assessed as dissociation constant by SPR analysis
How it was run: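 SPR with M^pro immobilised and an empty first flow channel as reference. Compounds were injected for 60 s at 0.2–100 μM for binding (50 μM for screening). Dissociation was followed for 100–200 s at 30 μL/min. […] K_D came from a 1:1 kinetic binding fit.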

[10] = as §4; format: toxicity, cell-based; conditions: chlorocebus sabaeus, Vero cells; how it was run: as §2

Sequence of Procathepsin L (P07711 whole entry): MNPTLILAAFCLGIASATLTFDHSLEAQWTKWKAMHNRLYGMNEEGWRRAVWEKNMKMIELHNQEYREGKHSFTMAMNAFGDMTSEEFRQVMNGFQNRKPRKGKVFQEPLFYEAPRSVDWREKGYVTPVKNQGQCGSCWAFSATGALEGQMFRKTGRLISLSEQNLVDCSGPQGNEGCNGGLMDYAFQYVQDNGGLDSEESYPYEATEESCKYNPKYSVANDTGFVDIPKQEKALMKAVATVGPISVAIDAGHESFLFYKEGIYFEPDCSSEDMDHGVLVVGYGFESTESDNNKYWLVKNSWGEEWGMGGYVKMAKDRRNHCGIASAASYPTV

| Compound | inhibition [1] | IC50 [2] | other results |
| --- | --- | --- | --- |
| NC(=S)N/N=C/c1ccc(-c2cnc3ccccc3c2)o1 | 88.9% | 10.3 µM | – |
| Cc1cc(C(=O)O)ccc1-c1ccc(/C=N/NC(N)=S)o1 | 98.5% | 4.69 µM | – |
| COc1ccc(-c2ccc(/C=N/NC(N)=S)o2)cc1OC | 102% | 5.81 µM | – |
| NC(=S)N/N=C/c1ccc(-c2cc(C(=O)O)ccc2Cl)o1 | 97.2% | 10 µM | – |
| NC(=S)N/N=C/c1ccc(-c2ccc(O)c(C(=O)O)c2)o1 | 115% | 9.09 µM | – |
| NC(=S)N/N=C/c1ccc(-c2ccc(C(=O)O)cc2)o1 | 89.4% | 17.5 µM | – |
| NC(=S)N/N=C/c1ccc(-c2cccc(C(=O)O)c2)o1 | 85.1% | 10.9 µM | – |
| NC(=S)N/N=C/c1ccc(-c2ccc(S(N)(=O)=O)cc2)o1 | 98.5% | 5.39 µM | – |
| Cc1cc(-c2ccc(/C=N/NC(=O)Cn3nnnc3N)o2)c([N+](=O)[O-])cc1C | 86% | 17.5 µM | – |
| NC(=S)N/N=C/c1ccc(-c2ccc(F)nc2)o1 | 97.4% | 8.76 µM | – |
| NC(=S)N/N=C/c1ccc(-c2ccc(C(=O)O)c(O)c2)o1 | 102% | 1.57 µM | inhibition [3]: Active; CC50 (MDCK): > 100 µM; IC50 (Procathepsin L): 16.3 µM; IC50 [4]: 0.85 µM; IC50 [5]: 42.8 µM; IC50 [6]: 6.18 µM; CC50 (Vero): > 100 µM; Activity [7]: Active; inhibition [8]: Active |
| NC(=S)N/N=C/c1ccc(-c2ccncc2)o1 | 95.4% | 7.09 µM | – |
| N#Cc1cc(-c2ccc(/C=N/NC(N)=S)o2)ccc1O | 107% | 4.14 µM | – |
| NC(=S)N/N=C/c1ccc(-c2ccc(C(=O)O)cc2)s1 | 95.1% | 5.78 µM | – |
| NC(=O)c1ccc(-c2ccc(/C=N/NC(N)=S)o2)cc1 | 94.2% | 4 µM | – |
| NC(=S)N/N=C/c1ccc(-c2ccc(Cl)c(C(=O)O)c2)o1 | 93.6% | 25.4 µM | – |
| Nc1nonc1-c1nc2ccccc2n1CC(=O)N/N=C/c1ccc(-c2cccc(C(=O)O)c2)o1 | 65% | 21.3 µM | Kd [9]: 27.7 µM |
| NC(=S)N/N=C/c1ccc(-c2cccc(C(=O)O)c2Cl)o1 | 84.4% | 40.6 µM | – |
| NC(=S)N/N=C/c1ccc(-c2cccc([N+](=O)[O-])c2)o1 | 81.6% | 8.08 µM | – |
| NC(=S)N/N=C/c1cccc(-c2ccc(C(=O)O)cc2)c1 | 99.2% | 5.44 µM | – |
| NC(=S)N/N=C/c1ccc(-c2ccccc2)o1 | 100% | 4.05 µM | – |
| Cc1cc([N+](=O)[O-])c(-c2ccc(/C=N/NC(=O)c3nonc3N)o2)cc1Cl | 70.9% | 25 µM | – |

| Compound | inhibition [1] | IC50 [2] | other results |
| --- | --- | --- | --- |
| NC(=S)N/N=C/c1ccc(-c2ccc([N+](=O)[O-])cc2)o1 | 81.1% | 9.69 µM | – |
| NC(=S)N/N=C/c1ccc(-c2ccc(C(=O)O)cc2F)o1 | 101% | 8.14 µM | – |
| NC(=S)N/N=C/c1ccc(-c2ccc(C(=O)O)c(Cl)c2)o1 | 89% | 32.5 µM | – |
| NC(=S)N/N=C/c1ccc(Cc2ccccc2)o1 | 100% | 1.55 µM | CC50 (MDCK): > 100 µM; IC50 (Procathepsin L): 8.09 µM; CC50 at 48 h [10]: 100 µM |
| NC(=S)N/N=C/c1ccc(-c2ccc3cccnc3c2)o1 | 92.3% | 10.4 µM | – |
| O=C(NCCCn1ccnc1)/C(=C\c1ccc(-c2cccc([N+](=O)[O-])c2)o1)NC(=O)c1ccccc1 | 28.8% | – | – |
| O=C(O)c1cc(-c2ccc(/C=C3\NC(=O)N(Cc4ccccc4F)C3=O)o2)ccc1Cl | 53.4% | – | – |
| O=C(O)c1cccc(-c2ccc(/C=N/NC(=S)Nc3cccc(C(F)(F)F)c3)o2)c1 | 43% | – | – |
| COc1ccc(/N=C2/S/C(=C\c3ccc(-c4ccc(Cl)c(C(=O)O)c4)o3)C(=O)N2C)cc1 | 27.1% | – | – |
| Cc1c(NC(=S)NC(=O)c2cccc(Br)c2)c(=O)n(-c2ccccc2)n1C | < 20% | – | – |
| CCNC(S)=Nc1c(C)n(C)n(-c2ccccc2)c1=O | < 20% | – | – |
| NC(=S)N/N=C/c1cc(-c2ccc(C(=O)O)cc2)co1 | 90.9% | 24.6 µM | – |
| O=C(CNC(=O)c1ccccc1F)N/N=C/c1ccc([N+](=O)[O-])o1 | < 20% | – | – |
| CC1=CC2=NC(=O)/C(=C\c3ccc(-c4cccc(C(=O)O)c4)o3)C(=N)N2O1 | < 20% | – | – |
| C/C(=N\NC(=S)Nc1c(C)n(C)n(-c2ccccc2)c1=O)c1cccc([N+](=O)[O-])c1 | < 20% | – | – |
| O=C(CNc1ccc2ccccc2c1)N/N=C/c1ccc(-c2ccc([N+](=O)[O-])cc2)o1 | 23% | – | – |
| Cc1c(NC(=S)N/N=C/c2ccc(-c3ccc([N+](=O)[O-])cc3)o2)c(=O)n(-c2ccccc2)n1C | 95% | 10.8 µM | – |
| CNC(=S)N/N=C/c1ccc(-c2cccc(C(=O)O)c2)o1 | 22.2% | – | – |
| Cc1cc(-c2ccc(/C=N/NC(=O)Cn3c(-c4nonc4N)nc4ccccc43)o2)ccc1[N+](=O)[O-] | 42.9% | – | – |
| Cc1c(NC(=S)NC(=O)c2ccc(Cl)cc2)c(=O)n(-c2ccccc2)n1C | < 20% | – | – |
| CCOC(=O)c1ccc(-c2ccc(/C=N/NC(=O)Cn3c4ccccc4c(=O)c4ccccc43)o2)cc1 | < 20% | – | – |
